Measured values taken from article PMC9272583 (European Journal of Medicinal Chemistry, 2022).
Where two headings read alike, the source gives them in different places.

Legend:
SARS-CoV-2 M^pro [1] = target: T1, SARS-CoV-2 M^pro (Severe acute respiratory syndrome coronavirus 2, UniProt P0DTD1); assay: SARS-CoV-2 Mpro fluorogenic; assay type: biochemical; conditions: for inhibition at 50 µM: 0.25 h, read-out: SARS-CoV-2 M^pro % (50 μM); for time dependent inhibition: 12.5 μM; for competitive binding (Cheng-Prusoff plots): increasing substrate concentration
DENV serotype 2 protease = DENV serotype 2 protease (Dengue virus type 2, UniProt P29990); assay: DENV2 reporter gene assay; assay type: cell-based; conditions: for inhibition at 12.5 µM: HeLa, 24 h, read-out: DENV2proHeLa % (12.5 μM)
Procedure, shortened: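 Stable DENV2proHeLa cells (DMEM, 10% heat-inactivated FCS, antibiotics) were seeded at 2 x 10^4 per well, dosed at once and incubated 24 h at 37 °C. Cells were lysed 15 min at room temperature, then coelenterazine (2.75 μM in PBS) was injected and luciferase read for 5 s. Triplicates; % inhibition vs untreated control. EC50 from a 4-parameter fit after background subtraction (cell-free wells).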

SARS-CoV-2 M^pro [2] = target: T1, SARS-CoV-2 M^pro; assay: SARS-CoV-2 Mpro mass adduct measurement; assay type: binding; conditions: ESI-TOF, 100 μM compound
Procedure, shortened: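 Test compound (100 μM) was incubated with active recombinant Mpro (3 μM; bacterially expressed, Ni-NTA then size-exclusion purified) in 50 mM Tris-HCl pH 7.4, 100 mM NaCl, 20% v/v ethylene glycol, 0.0016% Brij 58. Analysis was by LC-ESI-TOF MS on a C18 column: water/acetonitrile with 0.1% formic acid, 10→95% B over 4 min, 0.3 mL/min. Negative mode, Na-formate external calibration.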

[3] = Parallel artificial membrane permeability assay; assay type: in vitro ADME; conditions: PAMPA
DENV-2 protease = target: T2, DENV-2 protease (Dengue virus type 2, UniProt P29990); assay: Compound stability against DENV-2 protease; conditions: 8 h of incubation in DENV assay buffer, HPLC
T2 sequence (P29990 1476-1653 limits assumed): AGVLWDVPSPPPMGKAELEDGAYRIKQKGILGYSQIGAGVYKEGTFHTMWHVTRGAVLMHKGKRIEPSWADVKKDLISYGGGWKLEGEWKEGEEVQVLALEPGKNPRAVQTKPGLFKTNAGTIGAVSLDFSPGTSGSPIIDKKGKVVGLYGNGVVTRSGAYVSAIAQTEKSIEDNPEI

SARS-CoV-2 M^pro [4] = target: T1, SARS-CoV-2 M^pro; assay: Dilution experiment; assay type: biochemical; conditions: preincubated 100 μM for 2 h, diluted to 3 μM
SARS-CoV-2 M^pro [5] = target: T1, SARS-CoV-2 M^pro; assay: SARS-CoV-2 Mpro Michaelis-Menten kinetics; assay type: biochemical; conditions: Michaelis-Menten plot
SARS-CoV-2 M^pro [6] = target: T1, SARS-CoV-2 M^pro; assay: Compound stability against SARS-CoV-2 Mpro; conditions: 8 h of incubation in assay buffer, HPLC
DENV serotype 2 = conditions: DENV-2 titer reduction; cited from earlier work
DENV2proHeLa cells = assay: Cytotoxicity in DENV2proHeLa cells; assay type: cell-based
Procedure, shortened: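 HeLa cells stably carrying the DENV2 protease reporter, kept in DMEM with 10% heat-inactivated FCS, penicillin and streptomycin. Cells were seeded at 2 x 10^4 per well and given compound dilutions straight away. Plates ran in parallel with the reporter assay for 24 h at 37 °C. Viability was read by CellTiter-Blue, with each concentration in triplicate.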

[7] = read-out: DENV2proHeLa EC50, reporter gene assay in HeLa cells

Chain of DENV serotype 2 protease (P29990 1346-1475): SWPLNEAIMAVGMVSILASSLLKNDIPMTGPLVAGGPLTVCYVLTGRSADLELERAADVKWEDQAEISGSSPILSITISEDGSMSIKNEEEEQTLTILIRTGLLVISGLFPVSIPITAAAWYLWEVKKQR
Chain of DENV serotype 2 protease (P29990 1476-2093): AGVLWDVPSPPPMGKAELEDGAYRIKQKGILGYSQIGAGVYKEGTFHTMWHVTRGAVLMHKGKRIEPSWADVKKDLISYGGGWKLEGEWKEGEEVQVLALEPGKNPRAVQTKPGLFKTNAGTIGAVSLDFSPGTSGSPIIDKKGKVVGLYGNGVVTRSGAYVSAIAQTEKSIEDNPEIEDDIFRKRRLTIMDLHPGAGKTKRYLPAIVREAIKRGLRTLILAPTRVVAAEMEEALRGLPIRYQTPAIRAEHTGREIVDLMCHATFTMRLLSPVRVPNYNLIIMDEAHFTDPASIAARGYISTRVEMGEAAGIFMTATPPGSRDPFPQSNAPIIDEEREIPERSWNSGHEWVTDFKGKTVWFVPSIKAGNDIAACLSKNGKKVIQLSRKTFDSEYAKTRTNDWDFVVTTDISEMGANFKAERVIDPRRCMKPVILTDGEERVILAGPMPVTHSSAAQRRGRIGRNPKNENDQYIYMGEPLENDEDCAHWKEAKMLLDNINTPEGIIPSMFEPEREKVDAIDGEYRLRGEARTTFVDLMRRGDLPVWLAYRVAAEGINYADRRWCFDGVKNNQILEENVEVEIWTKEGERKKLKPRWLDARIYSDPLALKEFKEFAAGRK

## COc1cccc(COc2cccc(C(=O)Nc3ccc4c(c3)B(O)OC4)c2)c1 [Compound 30, N-(1-Hydroxy-1,3-dihydrobenzo[c][1,2]oxaborol-6-yl)-3-((3-methoxybenzyl)oxy)benzamide]
SARS-CoV-2 M^pro [1]
  inhibition at 50 µM: 43.4 ± 9.1%
DENV serotype 2 protease
  EC50: 2900 ± 300 nM
  inhibition at 12.5 µM: 80.4 ± 2%

## CC(C)(C)NC(=O)N[C@H](C(=O)N1C[C@H]2[C@@H]([C@H]1C(=O)NC(CC1CCC1)C(=O)C(N)=O)C2(C)C)C(C)(C)C (some centres unmarked) [boceprevir]
SARS-CoV-2 M^pro [2]
  mass adducts with SARS-CoV-2 M^pro: adducts were found

## O=S(=O)(Nc1ccc2c(c1)B(O)OC2)c1ccc(Cl)cc1 [Compound 11, 4-Chloro-N-(1-hydroxy-1,3-dihydrobenzo[c][1,2]oxaborol-6-yl)benzenesulfonamide]
[3]
  passive membrane permeability (in words): passive permeability

## O=C(Nc1ccc2c(c1)B(O)OC2)c1cccc(OCc2c(Cl)cccc2Cl)c1 [Compound 33, 3-((2,6-Dichlorobenzyl)oxy)-N-(1-hydroxy-1,3-dihydrobenzo[c][1,2]oxaborol-6-yl)benzamide]
[3]
  passive membrane permeability (in words): passive permeability
DENV serotype 2 protease
  inhibition at 12.5 µM: 85.6 ± 4.3%
DENV serotype 2 protease; [7]
  EC50: 540 ± 50 nM

## O=C(Nc1ccc2c(c1)B(O)OC2)c1ccc(Oc2ccccc2)cc1 [Compound 15, N-(1-Hydroxy-1,3-dihydrobenzo[c][1,2]oxaborol-6-yl)-4-phenoxybenzamide]
[3]
  passive membrane permeability (in words): passive permeability
DENV-2 protease
  stability against DENV-2 protease: no decrease in the compound AUC

## O=C(Nc1cccc(B(O)O)c1)c1cccc(OCc2ccccc2)c1 [Compound 26, (3-(3-(Benzyloxy)benzamido)phenyl)boronic acid]
[3]
  passive membrane permeability (in words): passive permeability

## O=C(Nc1ccc2c(c1)B(O)OC2)c1cccc(OCc2ccccc2)n1 [Compound 28, 6-(Benzyloxy)-N-(1-hydroxy-1,3-dihydrobenzo[c][1,2]oxaborol-6-yl)picolinamide]
SARS-CoV-2 M^pro [1]
  inhibition at 50 µM: 55.5 ± 7%
DENV serotype 2 protease
  inhibition at 12.5 µM: 85.2 ± 4.1%
DENV serotype 2 protease; [7]
  EC50: 2500 ± 200 nM

## O=C(Nc1ccc2c(c1)B(O)OC2)c1cccc(OCc2ccccc2)c1 [Compound 18, 3-(Benzyloxy)-N-(1-hydroxy-1,3-dihydrobenzo[c][1,2]oxaborol-6-yl)benzamide]
SARS-CoV-2 M^pro [4]
  reversibility of binding: reversible
SARS-CoV-2 M^pro [5]
  inhibition mode: mixed inhibition mode
[3]
  passive membrane permeability (in words): passive permeability
SARS-CoV-2 M^pro [1]
  Hill slope of dose-response curve: 1.39 ± 0.16
  time dependent inhibition: no significant increase or decrease
  competitive binding (Cheng-Prusoff plots): do not show competitive binding
DENV-2 protease
  stability against DENV-2 protease: no decrease in the compound AUC
SARS-CoV-2 M^pro [6]
  stability against SARS-CoV-2 M^pro: no cleavage

## N=C(N)Nc1ccc2c(c1)B(O)OC2 [Compound 4, 1-(1-Hydroxy-1,3-dihydrobenzo[c][1,2]oxaborol-6-yl)guanidine]
[3]
  passive membrane permeability (in words): no permeability
SARS-CoV-2 M^pro [1]
  Hill slope of dose-response curve: 1.15 ± 0.07

## O=C(Nc1ccc2c(c1)B(O)OC2)c1ccc(OCc2ccc(Cl)cc2)cc1 [Compound 20, 4-((4-Chlorobenzyl)oxy)-N-(1-hydroxy-1,3-dihydrobenzo[c][1,2]oxaborol-6-yl)benzamide]
[3]
  passive membrane permeability (in words): passive permeability
DENV-2 protease
  stability against DENV-2 protease: no decrease in the compound AUC

## O=C(Nc1ccc2c(c1)B(O)OC2)c1cccc(OCc2ccc(Cl)cc2)c1 [Compound 32, 3-((4-Chlorobenzyl)oxy)-N-(1-hydroxy-1,3-dihydrobenzo[c][1,2]oxaborol-6-yl)benzamide]
DENV serotype 2 protease
  EC50: 2400 ± 200 nM
  inhibition at 12.5 µM: 83.6 ± 1.7%
DENV-2 protease
  stability against DENV-2 protease: no decrease in the compound AUC

## O=C(Nc1ccc2c(c1)B(O)OC2)c1cccc(OCC2CCCCC2)c1 [Compound 34, 3-(Cyclohexylmethoxy)-N-(1-hydroxy-1,3-dihydrobenzo[c][1,2]oxaborol-6-yl)benzamide]
DENV serotype 2 protease
  EC50: 3400 ± 500 nM

## Cc1cccc(COc2cccc(C(=O)Nc3ccc4c(c3)B(O)OC4)c2)c1 [Compound 29, N-(1-Hydroxy-1,3-dihydrobenzo[c][1,2]oxaborol-6-yl)-3-((3-methylbenzyl)oxy)benzamide]
SARS-CoV-2 M^pro [1]
  inhibition at 50 µM: 45.7 ± 6.3%
DENV serotype 2 protease
  EC50: 1100 ± 100 nM
  inhibition at 12.5 µM: 90 ± 0.9%

## O=C(Nc1cccc(C(=O)Nc2ccc3c(c2)B(O)OC3)c1)c1ccccc1 [Compound 23, 3-Benzamido-N-(1-hydroxy-1,3-dihydrobenzo[c][1,2]oxaborol-6-yl)benzamide]
SARS-CoV-2 M^pro [6]
  stability against SARS-CoV-2 M^pro: no cleavage

## CCCCCC(=O)NC(C(=O)NCc1ccc(NC(=N)N)cc1)c1ccc(OCc2ccccc2)cc1 (centres unmarked) [NK-189, reference compound]
DENV serotype 2
  antiviral activity of the reference substance: 0.89 µM
DENV2proHeLa cells
  CC50: > 50000 nM
DENV serotype 2 protease; inhibitor 12.5 μM, reporter gene assay in HeLa cells
  DENV2proHeLa % (12.5 μM): 79.3 ± 9.7%
DENV serotype 2 protease; [7]
  EC50: 600 ± 100 nM

## N=C(N)Nc1ccc(C(=O)Nc2ccc3c(c2)B(O)OC3)cc1 [Compound 8, 4-guanidino-N-(1-hydroxy-1,3-dihydrobenzo[c][1,2]oxaborol-6-yl)benzamide]
SARS-CoV-2 M^pro [1]
  Hill slope of dose-response curve: 1.14 ± 0.07
  time dependent inhibition: no significant increase or decrease
  competitive binding (Cheng-Prusoff plots): do not show competitive binding
SARS-CoV-2 M^pro [6]
  stability against SARS-CoV-2 M^pro: no cleavage

## N#Cc1ccc(COc2cccc(C(=O)Nc3ccc4c(c3)B(O)OC4)c2)cc1 [Compound 31, 3-((4-Cyanobenzyl)oxy)-N-(1-hydroxy-1,3-dihydrobenzo[c][1,2]oxaborol-6-yl)benzamide]
[3]
  passive membrane permeability (in words): passive permeability
SARS-CoV-2 M^pro [1]
  inhibition at 50 µM: 31.7 ± 3.6%
DENV serotype 2 protease
  EC50: 4100 ± 200 nM
  inhibition at 12.5 µM: 82.2 ± 3.7%

## O=C(Nc1ccc2c(c1)B(O)OC2)c1ccccc1OCc1ccccc1 [Compound 17, 2-(Benzyloxy)-N-(1-hydroxy-1,3-dihydrobenzo[c][1,2]oxaborol-6-yl)benzamide]
[3]
  passive membrane permeability (in words): passive permeability
